Assay outcomes: PubChem, The Scripps Research Institute Molecular Screening Center
CHRM4 agonist – human M4 muscarinic receptor agonists, primary screen, CHO-K1 cells, Fluo-8 calcium fluorescence; Muscarinic acetylcholine receptor M4 (Homo sapiens), P08173; 360,000 compounds, 0.14% hits; CHO-K1 hM4/Gqi5; vehicle 0%, full acetylcholine response 100%; activation, % at 3 µM;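 active = activation above the run mean over all test wells plus 3 SD, cut at about 32% in these data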;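 note: peak over basal fluorescence ratio per well then scaled between controls; 0% = DMSO wells and 100% = acetylcholine at EC100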
Target sequence (P08173 whole entry, looked up): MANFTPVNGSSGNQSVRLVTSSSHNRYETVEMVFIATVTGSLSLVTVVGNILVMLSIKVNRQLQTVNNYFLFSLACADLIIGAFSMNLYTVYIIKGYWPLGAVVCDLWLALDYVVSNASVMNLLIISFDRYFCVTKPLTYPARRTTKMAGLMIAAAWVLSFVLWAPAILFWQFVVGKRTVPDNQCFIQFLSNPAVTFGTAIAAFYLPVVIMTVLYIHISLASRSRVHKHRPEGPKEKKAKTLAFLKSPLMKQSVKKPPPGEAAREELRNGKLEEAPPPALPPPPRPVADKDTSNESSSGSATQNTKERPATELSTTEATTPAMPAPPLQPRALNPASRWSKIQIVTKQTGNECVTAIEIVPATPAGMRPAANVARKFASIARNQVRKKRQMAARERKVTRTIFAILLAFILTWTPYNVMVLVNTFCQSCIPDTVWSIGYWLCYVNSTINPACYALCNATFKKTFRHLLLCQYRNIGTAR
M5 antag – human M5 muscarinic receptor antagonists, primary screen, CHO cells, Fluo-8 calcium fluorescence; inhibition, % at 3 µM; 360,000 compounds, 0.59% hits; CHO-hM5 cells, ACh EC80;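 active = inhibition above a per-plate cutoff, the mean of that plate's test compounds plus 3 SD, cut at about 27% in these data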;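 note: 0% = acetylcholine EC80 with DMSO and 100% = DMSO without agonist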
CHRM5 PAM – human M5 muscarinic receptor positive allosteric modulators, primary screen, CHO-K1 cells, Fluo-8 calcium fluorescence. CHO-K1 hM5, ACh EC20 PAM; 0% = ACh EC20, 100% = ACh EC100. 360,000 compounds, 0.3% hits. Muscarinic acetylcholine receptor M5 (Homo sapiens), P08912. activation, % at 3 µM;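 active = activation above the run cutoff, the mean activation of all test compounds plus 3 SD, cut at about 18% in these data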
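System: CHO-K1 hM5 cells. Reagent: acetylcholine, EC20 level. Compound dosing: single dose, 3 µM nominal final test concentration. Timing: Post-acetylcholine fluorescence recording 140 s. Detection: Fluo-8 calcium fluorescence. Read-out: % activation, ACh-normalized. Benchmarks: ACh EC20 and EC100 wells. Repeats: singlicate, one well per test compound.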
M5 ag – human M5 muscarinic receptor agonists, primary screen, CHO-K1 cells, Fluo-8 calcium fluorescence | 360,000 compounds, 0.19% hits | activation, % at 3 µM | CHO-K1 hM5 cells; 0% DMSO wells, 100% maximal acetylcholine response | AID 624037, 2012 | Muscarinic acetylcholine receptor M5 (Homo sapiens), P08912;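 active = activation above the run's mean over test compounds plus 3 SD, cut at about 23% in these data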;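 note: signal is peak over basal fluorescence ratio across the kinetic read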
CHRM4 PAM – human M4 muscarinic receptor positive allosteric modulators, primary screen, CHO-K1 cells, Fluo-8 calcium fluorescence. Muscarinic acetylcholine receptor M4 (Homo sapiens), P08173. CHO-K1 hM4/Gqi5, ACh EC20; 0% = ACh EC20, 100% = maximal ACh. 360,000 compounds, 0.4% hits. activation, % at 3 µM;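 active = activation above its plate's cutoff, the mean activation of sample wells plus 3 SD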
CHRM4 antagonist – human M4 muscarinic receptor antagonists, primary screen, CHO cells, Fluo-8 calcium fluorescence | inhibition, % at 3 µM | 360,000 compounds, 0.73% hits | CHO-hM4 cells, ACh EC80;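 active = inhibition above its plate's cutoff, the mean inhibition of sample wells plus 3 SD, cut at about 27% in these data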;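 note: 0% = acetylcholine EC80 with DMSO and 100% = DMSO without agonist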
An asterisk follows results filed as active. Rows were chosen to be rich in hits. Some 1.8% of all compounds tested hit in one or more screens of this group.

SMILES	CHRM4 agonist	M5 antag	CHRM5 PAM	M5 ag	CHRM4 PAM	CHRM4 antagonist
CCCCCCCn1c2c(c(=N)c3ccccc31)CCC2	2	27*	-9	-16	-8	4
O=C(c1ccc(Cl)cc1)C1CCCN(Cc2cnn(-c3ccccc3)c2)C1 (configuration not stated)	10	9	-17	-14	-13	-7
CCNC(=O)C1(C)CCCN(Cc2ccc3ccccc3c2Br)C1 (configuration not stated)	1	8	-4	-3	-12	35*
CCn1cc(C(=O)N(C)c2cc(C)ccc2OC)c2cc(OC)c(OC)cc2c1=O	3	6	0	-2	2	-10
CCOC(=O)c1c(NC(=O)CSc2nnc(-c3cccnc3)n2Cc2ccco2)sc(C)c1C	-1	-10	19*	-10	8	4
CCN(CC)c1ccc(C(=C2C=CC(=[N+](CC)CC)C=C2)c2ccccc2)cc1	66*	85*	-46	30*	-13	99*
Cc1ccc(NC2=C/C(=N/S(=O)(=O)c3cccs3)c3ccccc3C2=O)cc1C	1	4	-3	1	2	-9
CCC(=O)Oc1ccc(NC(=O)c2ccc(S(=O)(=O)N3CCCC3)cc2)cc1	10	-7	1	2	-6	-8
CC1CC(C)CN(S(=O)(=O)c2ccc(NC(=O)[C@@H]3CCCN3C(=O)c3cccs3)cc2)C1 (some centres not stated)	-1	3	-22	-8	-6	28*
Cc1ccc(S(=O)(=O)Oc2ccc(C)cc2/C=N/N=C2\NC(=O)C(C)S2)cc1 (configuration not stated)	0	-14	18*	-9	3	7
CN1CC(=O)N(CC(=O)Nc2ccc(F)cc2)c2ccccc2C1=O	1	-2	40*	-8	12	-11
Cc1nn(CC(=O)Nc2nccs2)c(C)c1[N+](=O)[O-]	0	8	-1	2	2	4
CC(=O)Nc1ccc2c(c1)Cc1cc(N3C(=O)C=CC3=O)ccc1-2	5	16	-16	-8	-7	33*
CN(CCC#N)C(=O)c1cc2c(s1)-c1ccccc1SC2	2	7	-1	-3	4	-6
CN(Cc1ccccc1)C(=O)[C@@H]1CCCN1	0	-1	1	1	3	-6
CN(C)CC(=O)N[C@@H]1C=C[C@@H](CC(=O)NCCN2CCCCC2)O[C@@H]1CO	2	-13	10	1	12	-19
Cc1ccc(CC2SC(N)=NC2=O)cc1 (configuration not stated)	1	2	12	2	20*	-12
O=S(=O)(Nc1ccc(N2CCOCC2)cc1)c1cc(Cl)ccc1Cl	6	12	18*	3	1	-8
O=C(Nc1ccccc1)OCc1cncs1	6	-2	18*	-1	6	2
CCN(CC)CCOC(=O)c1ccc(Cl)cc1	1	-13	3	-14	5	-5
CC(C)(C)CC(C)(C)NC(=O)c1ccccc1	1	5	1	3	2	-6
Cc1ccc(NS(=O)(=O)c2ccc(C(=O)N3CCC3)cc2)cc1	5	11	-10	7	-4	8
Cn1nc(C#N)c(=O)[nH]c1=O	0	-157	63*	24*	-1	2
CN1CCN(c2ncnc3c2ncn3[C@H]2CN(Cc3ccc(C(=O)O)cc3)C[C@@H](CO)O2)CC1	1	1	-6	-1	18*	-19
O=C(O)CCC(=O)Nc1sc2c(c1C(=O)Nc1cccc3ccccc13)CCCCC2	1	1	1	0	0	1
SMILES	CHRM4 agonist	M5 antag	CHRM5 PAM	M5 ag	CHRM4 PAM	CHRM4 antagonist
COc1cc(C(=O)Oc2cccc(Nc3ncnc4ccccc34)c2)cc(OC)c1OC	17	29*	-16	4	-28	31*
CN(Cc1nccn1C)C(=O)c1ccc(OC2CCN(CCc3ccccc3)CC2)cc1	0	28*	-11	-9	-13	20
CCCCC(=O)OCC(=O)C1(O)Cc2c(O)c3c(c(O)c2C(OC2CC(NC(=O)C(F)(F)F)C(O)C(C)O2)C1)C(=O)c1c(OC)cccc1C3=O (configuration not stated)	13	40*	-22	33*	-5	23
CC1(C(=O)NS(=O)(=O)Cc2ccccc2)CCN1C(=O)CCc1ccccc1 (configuration not stated)	0	-1	0	-1	0	-2
CNc1nc(NCc2ccc(C)cc2C)c2sccc2n1	7	12	-8	5	-6	1
N#C/C(=C/c1ccccc1)C(=O)NCc1ccccc1	1	-9	3	1	-3	5
CC(=O)Nc1cccc(NS(=O)(=O)c2ccc3c(c2)CCC(=O)N3)c1	0	-3	-1	0	0	-3
CC(C)Oc1ccc(/C(O)=C2/C(=O)C(=O)N(Cc3cccnc3)C2c2ccco2)cc1 (configuration not stated)	1	-2	13	3	19*	5
CCC(CO)NCC#Cc1ccccc1 (configuration not stated)	2	7	2	-6	-16	40*
OC(c1ccccc1)c1nc(-c2cncnc2)cs1 (configuration not stated)	1	-2	0	0	1	-6
O=c1c(-c2cccs2)nc2ccccc2n1C(c1ccccn1)c1nc2ccccc2[nH]1 (configuration not stated)	3	9	0	-1	0	0
COc1ccc(C(CNC(=O)c2cccc(S(=O)(=O)N3CCc4ccccc43)c2)N(C)C)cc1 (configuration not stated)	4	5	-10	-10	-10	16
COc1ccc(C)cc1NC(=O)CSc1nnc2ccc(-c3ccncc3)nn12	4	1	0	-4	-16	27*
COc1ccccc1-c1noc2c1C(=O)NCC2	1	-10	9	0	2	-7
Cc1nc2ccc(NC(=O)c3ccc(Cl)c(S(=O)(=O)N(C)c4ccccc4)c3)cc2s1	3	-2	2	1	0	-14
COc1cc(C(=O)OCc2cccc(OC)c2OC)ccc1OCC(=O)N1CCOCC1	3	7	0	2	22*	-3
Cc1ccc(O)c([C@H](CCN(C(C)C)C(C)C)c2ccccc2)c1	5	99*	-18	0	-19	100*
